From ChEMBL document CHEMBL5058577, “EUbOPEN Chemogenomics Library 2 (Multiplex)” (2022)

System: HEK-293T
Assay: Multiplex assay against HEK293T
Assay type: toxicity, cell-based
Conditions: human
Method in brief: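 Hoechst33342, BioTracker Green Microtubule Cytoskeleton Dye, MitoTracker Red and Annexin V Alexa Fluor 680 were added to live cells at seeding, and imaging on a CQ1 microscope at 37°C and 5% CO2 followed compound addition. Gating by CellPathfinder machine learning separated cells into Hoechst high-intensity objects or normal cells, then normal cells into healthy, pyknosed or fragmented nuclei, then pyknosed cells into mitotic or apoptotic. Per cents of healthy-nucleus cells are reported for the tubulin, mitochondrial-mass and membrane-permeability phenotypes.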

[1] = 12 h, 1 µM, compound concentration 1 uM, replicate 1
[2] = 12 h, 1 µM, compound concentration 1 uM, replicate 2
[3] = 12 h, 10 µM, compound concentration 10 uM, replicate 1
[4] = 12 h, 10 µM, compound concentration 10 uM, replicate 2
[5] = 24 h, 1 µM, compound concentration 1 uM, replicate 1
[6] = 24 h, 1 µM, compound concentration 1 uM, replicate 2
[7] = 24 h, 10 µM, compound concentration 10 uM, replicate 1
[8] = 24 h, 10 µM, compound concentration 10 uM, replicate 2
[9] = 48 h, 1 µM, compound concentration 1 uM, replicate 1
[10] = 48 h, 1 µM, compound concentration 1 uM, replicate 2
[11] = 48 h, 10 µM, compound concentration 10 uM, replicate 1
[12] = 48 h, 10 µM, compound concentration 10 uM, replicate 2

Cc1c(Cc2ccc3ccccc3n2)c2cc(F)ccc2n1CC(=O)O [TIMAPIPRANT]
Population Apoptotic (%) [1]: 42%
Population Fragmented Nuclei (%) [1]: 7%
Population Healthy Nuclei (%) [1]: 80%
Population Hoechst High Intensity Objects (%) [1]: 10%
Population Membrane Permeable-Phenotype (%) [1]: 0%
Population Mitochondria Different-Phenotype (%) [1]: 36%
Population Mitotic Cells (%) [1]: 57%
Population Normal (%) [1]: 89%
Population Pyknosed Nuclei (%) [1]: 11%
Population Tubulin-Different-Phenotype (%) [1]: 20%
Total Cell Count [1]: 394
Population Fragmented Nuclei (%) [2]: 6%
Population Hoechst High Intensity Objects (%) [2]: 7%
Population Mitochondria Different-Phenotype (%) [2]: 55%
Population Normal (%) [2]: 92%
Population Pyknosed Nuclei (%) [2]: 12%
Population Tubulin-Different-Phenotype (%) [2]: 16%
Total Cell Count [2]: 280
Population Apoptotic (%) [3]: 32%
Population Fragmented Nuclei (%) [3]: 7%
Population Healthy Nuclei (%) [3]: 78%
Population Hoechst High Intensity Objects (%) [3]: 6%
Population Membrane Permeable-Phenotype (%) [3]: 0%
Population Mitochondria Different-Phenotype (%) [3]: 55%
Population Mitotic Cells (%) [3]: 67%
Population Normal (%) [3]: 93%
Population Pyknosed Nuclei (%) [3]: 14%
Population Tubulin-Different-Phenotype (%) [3]: 38%
Total Cell Count [3]: 434
Population Apoptotic (%) [4]: 33%
Population Fragmented Nuclei (%) [4]: 6%
Population Hoechst High Intensity Objects (%) [4]: 5%
Population Mitochondria Different-Phenotype (%) [4]: 63%
Population Mitotic Cells (%) [4]: 66%
Population Normal (%) [4]: 94%
Population Pyknosed Nuclei (%) [4]: 15%
Population Tubulin-Different-Phenotype (%) [4]: 28%
Total Cell Count [4]: 354
Population Apoptotic (%) [5]: 31%
Population Fragmented Nuclei (%) [5]: 10%
Population Healthy Nuclei (%) [5]: 81%
Population Hoechst High Intensity Objects (%) [5]: 4%
Population Membrane Permeable-Phenotype (%) [5]: 1%
Population Mitochondria Different-Phenotype (%) [5]: 20%
Population Mitotic Cells (%) [5]: 68%
Population Normal (%) [5]: 95%
Population Pyknosed Nuclei (%) [5]: 8%
Population Tubulin-Different-Phenotype (%) [5]: 15%
Total Cell Count [5]: 516
Population Apoptotic (%) [6]: 53%
Population Fragmented Nuclei (%) [6]: 7%
Population Healthy Nuclei (%) [6]: 83%
Population Hoechst High Intensity Objects (%) [6]: 5%
Population Membrane Permeable-Phenotype (%) [6]: 0%
Population Mitochondria Different-Phenotype (%) [6]: 38%
Population Mitotic Cells (%) [6]: 46%
Population Normal (%) [6]: 94%
Total Cell Count [6]: 381
Population Apoptotic (%) [7]: 32%
Population Fragmented Nuclei (%) [7]: 7%
Population Healthy Nuclei (%) [7]: 78%
Population Hoechst High Intensity Objects (%) [7]: 4%
Population Membrane Permeable-Phenotype (%) [7]: 0%
Population Mitochondria Different-Phenotype (%) [7]: 31%
Population Mitotic Cells (%) [7]: 67%
Population Normal (%) [7]: 95%
Population Pyknosed Nuclei (%) [7]: 13%
Population Tubulin-Different-Phenotype (%) [7]: 28%
Total Cell Count [7]: 560
Population Apoptotic (%) [8]: 37%
Population Fragmented Nuclei (%) [8]: 12%
Population Healthy Nuclei (%) [8]: 77%
Population Hoechst High Intensity Objects (%) [8]: 5%
Population Mitochondria Different-Phenotype (%) [8]: 44%
Population Mitotic Cells (%) [8]: 62%
Population Normal (%) [8]: 94%
Population Pyknosed Nuclei (%) [8]: 10%
Population Tubulin-Different-Phenotype (%) [8]: 20%
Total Cell Count [8]: 475
Population Apoptotic (%) [9]: 26%
Population Fragmented Nuclei (%) [9]: 13%
Population Healthy Nuclei (%) [9]: 78%
Population Hoechst High Intensity Objects (%) [9]: 2%
Population Membrane Permeable-Phenotype (%) [9]: 1%
Population Mitochondria Different-Phenotype (%) [9]: 9%
Population Mitotic Cells (%) [9]: 73%
Population Normal (%) [9]: 97%
Population Pyknosed Nuclei (%) [9]: 8%
Population Tubulin-Different-Phenotype (%) [9]: 6%
Total Cell Count [9]: 799
Population Apoptotic (%) [10]: 17%
Population Fragmented Nuclei (%) [10]: 15%
Population Healthy Nuclei (%) [10]: 76%
Population Hoechst High Intensity Objects (%) [10]: 3%
Population Membrane Permeable-Phenotype (%) [10]: 0%
Population Mitochondria Different-Phenotype (%) [10]: 25%
Population Mitotic Cells (%) [10]: 82%
Population Normal (%) [10]: 96%
Population Tubulin-Different-Phenotype (%) [10]: 12%
Total Cell Count [10]: 566
Population Apoptotic (%) [11]: 33%
Population Fragmented Nuclei (%) [11]: 10%
Population Healthy Nuclei (%) [11]: 79%
Population Hoechst High Intensity Objects (%) [11]: 4%
Population Membrane Permeable-Phenotype (%) [11]: 1%
Population Mitochondria Different-Phenotype (%) [11]: 24%
Population Mitotic Cells (%) [11]: 66%
Population Normal (%) [11]: 95%
Population Pyknosed Nuclei (%) [11]: 9%
Population Tubulin-Different-Phenotype (%) [11]: 17%
Total Cell Count [11]: 752
Population Apoptotic (%) [12]: 36%
Population Fragmented Nuclei (%) [12]: 14%
Population Healthy Nuclei (%) [12]: 78%
Population Membrane Permeable-Phenotype (%) [12]: 0%
Population Mitochondria Different-Phenotype (%) [12]: 33%
Population Mitotic Cells (%) [12]: 63%
Population Pyknosed Nuclei (%) [12]: 6%
Population Tubulin-Different-Phenotype (%) [12]: 16%
Total Cell Count [12]: 630

COc1cc2nc(N3CCN(C(=O)COc4c(OC)cccc4C(C)C)CC3)nc(N)c2cc1OC.Cl.Cl
Population Apoptotic (%) [1]: 35%
Population Fragmented Nuclei (%) [1]: 12%
Population Healthy Nuclei (%) [1]: 77%
Population Hoechst High Intensity Objects (%) [1]: 5%
Population Membrane Permeable-Phenotype (%) [1]: 0%
Population Mitochondria Different-Phenotype (%) [1]: 48%
Population Mitotic Cells (%) [1]: 64%
Population Normal (%) [1]: 94%
Population Pyknosed Nuclei (%) [1]: 9%
Population Tubulin-Different-Phenotype (%) [1]: 23%
Total Cell Count [1]: 402
Population Apoptotic (%) [2]: 46%
Population Fragmented Nuclei (%) [2]: 8%
Population Healthy Nuclei (%) [2]: 81%
Population Hoechst High Intensity Objects (%) [2]: 4%
Population Mitochondria Different-Phenotype (%) [2]: 58%
Population Mitotic Cells (%) [2]: 53%
Population Normal (%) [2]: 95%
Population Tubulin-Different-Phenotype (%) [2]: 18%
Total Cell Count [2]: 365
Population Apoptotic (%) [3]: 52%
Population Fragmented Nuclei (%) [3]: 13%
Population Healthy Nuclei (%) [3]: 69%
Population Hoechst High Intensity Objects (%) [3]: 25%
Population Membrane Permeable-Phenotype (%) [3]: 1%
Population Mitochondria Different-Phenotype (%) [3]: 74%
Population Mitotic Cells (%) [3]: 48%
Population Normal (%) [3]: 74%
Population Pyknosed Nuclei (%) [3]: 17%
Population Tubulin-Different-Phenotype (%) [3]: 81%
Total Cell Count [3]: 386
Population Apoptotic (%) [4]: 57%
Population Fragmented Nuclei (%) [4]: 14%
Population Healthy Nuclei (%) [4]: 67%
Population Hoechst High Intensity Objects (%) [4]: 18%
Population Membrane Permeable-Phenotype (%) [4]: 3%
Population Mitochondria Different-Phenotype (%) [4]: 66%
Population Mitotic Cells (%) [4]: 42%
Population Normal (%) [4]: 81%
Population Pyknosed Nuclei (%) [4]: 18%
Population Tubulin-Different-Phenotype (%) [4]: 66%
Total Cell Count [4]: 286
Population Apoptotic (%) [5]: 35%
Population Fragmented Nuclei (%) [5]: 11%
Population Healthy Nuclei (%) [5]: 77%
Population Hoechst High Intensity Objects (%) [5]: 5%
Population Membrane Permeable-Phenotype (%) [5]: 0%
Population Mitochondria Different-Phenotype (%) [5]: 27%
Population Mitotic Cells (%) [5]: 64%
Population Normal (%) [5]: 95%
Population Pyknosed Nuclei (%) [5]: 10%
Population Tubulin-Different-Phenotype (%) [5]: 19%
Total Cell Count [5]: 540
Population Apoptotic (%) [6]: 42%
Population Fragmented Nuclei (%) [6]: 8%
Population Healthy Nuclei (%) [6]: 84%
Population Hoechst High Intensity Objects (%) [6]: 2%
Population Mitochondria Different-Phenotype (%) [6]: 44%
Population Mitotic Cells (%) [6]: 57%
Population Normal (%) [6]: 97%
Population Pyknosed Nuclei (%) [6]: 7%
Population Tubulin-Different-Phenotype (%) [6]: 16%
Total Cell Count [6]: 472
Population Apoptotic (%) [7]: 42%
Population Fragmented Nuclei (%) [7]: 14%
Population Healthy Nuclei (%) [7]: 64%
Population Hoechst High Intensity Objects (%) [7]: 29%
Population Membrane Permeable-Phenotype (%) [7]: 2%
Population Mitochondria Different-Phenotype (%) [7]: 68%
Population Mitotic Cells (%) [7]: 57%
Population Normal (%) [7]: 70%
Population Pyknosed Nuclei (%) [7]: 21%
Population Tubulin-Different-Phenotype (%) [7]: 69%
Total Cell Count [7]: 498
Population Apoptotic (%) [8]: 51%
Population Fragmented Nuclei (%) [8]: 13%
Population Healthy Nuclei (%) [8]: 59%
Population Hoechst High Intensity Objects (%) [8]: 39%
Population Mitochondria Different-Phenotype (%) [8]: 72%
Population Mitotic Cells (%) [8]: 48%
Population Normal (%) [8]: 60%
Population Pyknosed Nuclei (%) [8]: 27%
Population Tubulin-Different-Phenotype (%) [8]: 63%
Total Cell Count [8]: 286
Population Apoptotic (%) [9]: 28%
Population Fragmented Nuclei (%) [9]: 16%
Population Healthy Nuclei (%) [9]: 76%
Population Hoechst High Intensity Objects (%) [9]: 2%
Population Membrane Permeable-Phenotype (%) [9]: 1%
Population Mitochondria Different-Phenotype (%) [9]: 18%
Population Mitotic Cells (%) [9]: 71%
Population Normal (%) [9]: 97%
Population Pyknosed Nuclei (%) [9]: 6%
Population Tubulin-Different-Phenotype (%) [9]: 11%
Total Cell Count [9]: 930
Population Apoptotic (%) [10]: 11%
Population Fragmented Nuclei (%) [10]: 15%
Population Healthy Nuclei (%) [10]: 78%
Population Hoechst High Intensity Objects (%) [10]: 3%
Population Membrane Permeable-Phenotype (%) [10]: 0%
Population Mitotic Cells (%) [10]: 88%
Population Normal (%) [10]: 96%
Population Tubulin-Different-Phenotype (%) [10]: 12%
Total Cell Count [10]: 737
Population Apoptotic (%) [11]: 31%
Population Fragmented Nuclei (%) [11]: 18%
Population Healthy Nuclei (%) [11]: 56%
Population Hoechst High Intensity Objects (%) [11]: 41%
Population Membrane Permeable-Phenotype (%) [11]: 3%
Population Mitochondria Different-Phenotype (%) [11]: 48%
Population Mitotic Cells (%) [11]: 68%
Population Normal (%) [11]: 58%
Population Pyknosed Nuclei (%) [11]: 25%
Population Tubulin-Different-Phenotype (%) [11]: 56%
Total Cell Count [11]: 660
Population Apoptotic (%) [12]: 30%
Population Fragmented Nuclei (%) [12]: 17%
Population Healthy Nuclei (%) [12]: 59%
Population Hoechst High Intensity Objects (%) [12]: 46%
Population Membrane Permeable-Phenotype (%) [12]: 1%
Population Mitochondria Different-Phenotype (%) [12]: 49%
Population Mitotic Cells (%) [12]: 69%
Population Normal (%) [12]: 53%
Population Pyknosed Nuclei (%) [12]: 23%
Population Tubulin-Different-Phenotype (%) [12]: 38%
Total Cell Count [12]: 430
